Results from ChEMBL document CHEMBL1144169, “Synthesis and cytotoxic activity of heterocyclic ring-substituted betulinic acid derivatives” (Bioorg Med Chem Lett, 2008).
Values after ≈ are worked out from the molar mass of the structure shown.

Experiments:
[1] = test system: PA-1; assay: Cytotoxicity against human PA-1 cells after 72 hrs by MTT assay; assay type: functional, cell-based; settings: PA-1, 72 h
In short: (§1)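 Cells harvested from 70–80% confluent cultures by trypsin/EDTA and seeded at 5000 cells/well in DMEM for 24 h. Compounds were dissolved in DMSO and diluted in medium to 0.5–20, with final DMSO below 1%. After 72 h at CO2, MTT was added for 3 h at 37 °C. Medium was replaced with DMSO and OD read at 540 nm. IC50 ± SD, three independent experiments.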

[2] = test system: DU-145; assay: Cytotoxicity against human DU145 cells after 72 hrs by MTT assay; assay type: functional, cell-based; settings: DU-145, 72 h; in short: as §1
[3] = test system: SW-620; assay: Cytotoxicity against human SW620 cells after 72 hrs by MTT assay; assay type: functional, cell-based; settings: SW-620, 72 h; in short: as §1
[4] = test system: HBL-100; assay: Cytotoxicity against human HBL100 cells after 72 hrs by MTT assay; assay type: functional, cell-based; settings: HBL-100, 72 h; in short: as §1
[5] = test system: MIA PaCa-2; assay: Cytotoxicity against human MIA PaCa2 cells after 72 hrs by MTT assay; assay type: functional, cell-based; settings: MIA PaCa-2, 72 h; in short: as §1
[6] = test system: A549; assay: Cytotoxicity against human A549 cells after 72 hrs by MTT assay; assay type: functional, cell-based; settings: A549, 72 h; in short: as §1
[7] = test system: K562; assay: Cytotoxicity against human K-562 cells after 72 hrs by MTT assay; assay type: functional, cell-based; settings: K562, 72 h
[8] = test system: NIH3T3; assay: Cytotoxicity against mouse NIH3T3 cells after 72 hrs by MTT assay; assay type: cell-based; settings: NIH3T3, 72 h; in short: as §1
[9] = test system: MIA PaCa-2; assay: Selectivity index, ratio of IC50 for mouse NIH3T3 cells to IC50 for human MIA PaCa2 cells; assay type: functional
[10] = test system: NIH3T3; assay: Selectivity index, ratio of IC50 for mouse NIH3T3 cells to IC50 for human SW620 cells; assay type: functional

| Compound | IC50 [1] | IC50 [2] | IC50 [3] | IC50 [4] | IC50 [5] | IC50 [6] | IC50 [7] | IC50 [8] | Ratio IC50 [9] | Ratio IC50 [10] |
| --- | --- | --- | --- | --- | --- | --- | --- | --- | --- | --- |
| C=C(C)[C@@H]1CC[C@]2(C(=O)O)CC[C@]3(C)[C@H](CC[C@@H]4[C@@]5(C)Cc6c(n(C)c7ccccc67)C(C)(C)[C@@H]5CC[C@]43C)[C@@H]12 | > 20 µg/mL | 20 µg/mL (≈ 36.9 µM) | > 20 µg/mL | 19.5 µg/mL (≈ 36 µM) | 5.34 µg/mL (≈ 9.86 µM) | 6.9 µg/mL (≈ 12.7 µM) | 7.73 µg/mL (≈ 14.3 µM) | 15.1 µg/mL (≈ 27.9 µM) | – | – |
| C=C(C)[C@@H]1CC[C@]2(C(=O)O)CC[C@]3(C)[C@H](CC[C@@H]4[C@@]5(C)Cc6c([nH]c7c(F)cccc67)C(C)(C)[C@@H]5CC[C@]43C)[C@@H]12 | – | > 20 µg/mL | > 20 µg/mL | 3.5 µg/mL (≈ 6.41 µM) | 3.3 µg/mL (≈ 6.05 µM) | 3 µg/mL (≈ 5.5 µM) | 8.7 µg/mL (≈ 15.9 µM) | 2.1 µg/mL (≈ 3.85 µM) | – | – |
| C=C(C)[C@@H]1CC[C@]2(C(=O)O)CC[C@]3(C)[C@H](CC[C@@H]4[C@@]5(C)Cc6c([nH]c7cc(Cl)cc(Cl)c67)C(C)(C)[C@@H]5CC[C@]43C)[C@@H]12 | > 20 µg/mL | > 20 µg/mL | > 20 µg/mL | > 20 µg/mL | > 20 µg/mL | 5.5 µg/mL (≈ 9.22 µM) | > 20 µg/mL | 4.1 µg/mL (≈ 6.87 µM) | – | – |
| C=C(C)[C@@H]1CC[C@]2(C(=O)O)CC[C@]3(C)[C@H](CC[C@@H]4[C@@]5(C)Cc6c([nH]c7ccc(Cl)cc67)C(C)(C)[C@@H]5CC[C@]43C)[C@@H]12 | 2.5 µg/mL (≈ 4.45 µM) | 4.9 µg/mL (≈ 8.72 µM) | 2.7 µg/mL (≈ 4.8 µM) | 11.8 µg/mL (≈ 20.9 µM) | 2.44 µg/mL (≈ 4.34 µM) | 7.14 µg/mL (≈ 12.7 µM) | 9.61 µg/mL (≈ 17.1 µM) | 4.6 µg/mL (≈ 8.18 µM) | 2 | – |
| C=C(C)[C@@H]1CC[C@]2(C(=O)O)CC[C@]3(C)[C@H](CC[C@@H]4[C@@]5(C)Cc6c([nH]c7ccccc67)C(C)(C)[C@@H]5CC[C@]43C)[C@@H]12 | 6.01 µg/mL (≈ 11.4 µM) | 8.86 µg/mL (≈ 16.8 µM) | 5.15 µg/mL (≈ 9.76 µM) | 10.3 µg/mL (≈ 19.5 µM) | 6.7 µg/mL (≈ 12.7 µM) | 7.6 µg/mL (≈ 14.4 µM) | 10 µg/mL (≈ 19 µM) | 6.9 µg/mL (≈ 13.1 µM) | – | – |
| C=C(C)[C@@H]1CC[C@]2(C(=O)O)CC[C@]3(C)[C@H](CC[C@@H]4[C@@]5(C)CC[C@H](O)C(C)(C)[C@@H]5CC[C@]43C)[C@@H]12 [BETULINIC ACID] | 11.5 µg/mL (≈ 25.2 µM) | > 20 µg/mL | 13.3 µg/mL (≈ 29 µM) | 5.02 µg/mL (≈ 11 µM) | 10.3 µg/mL (≈ 22.6 µM) | 3 µg/mL (≈ 6.57 µM) | 3.25 µg/mL (≈ 7.12 µM) | 4.37 µg/mL (≈ 9.57 µM) | – | – |
| CC(C)[C@@H]1CC[C@]2(C(=O)O)CC[C@]3(C)[C@H](CC[C@@H]4[C@@]5(C)Cc6c([nH]c7ccc(Cl)cc67)C(C)(C)[C@@H]5CC[C@]43C)[C@@H]12 | 6.6 µg/mL (≈ 11.7 µM) | 6.5 µg/mL (≈ 11.5 µM) | 5.9 µg/mL (≈ 10.5 µM) | > 20 µg/mL | 15.2 µg/mL (≈ 26.9 µM) | 8.8 µg/mL (≈ 15.6 µM) | > 20 µg/mL | 19 µg/mL (≈ 33.7 µM) | – | – |
| C=C(C)[C@@H]1CC[C@]2(C(=O)O)CC[C@]3(C)[C@H](CC[C@@H]4[C@@]5(C)Cc6c([nH]c7ccc(F)cc67)C(C)(C)[C@@H]5CC[C@]43C)[C@@H]12 | > 20 µg/mL | > 20 µg/mL | 9.16 µg/mL (≈ 16.8 µM) | > 20 µg/mL | 17.4 µg/mL (≈ 31.9 µM) | 17.8 µg/mL (≈ 32.6 µM) | 10.9 µg/mL (≈ 20.1 µM) | > 20 µg/mL | – | – |
| CC(C)[C@@H]1CC[C@]2(C(=O)O)CC[C@]3(C)[C@H](CC[C@@H]4[C@@]5(C)Cc6c([nH]c7ccc(F)cc67)C(C)(C)[C@@H]5CC[C@]43C)[C@@H]12 | > 20 µg/mL | > 20 µg/mL | 7.28 µg/mL (≈ 13.3 µM) | > 20 µg/mL | 8.4 µg/mL (≈ 15.3 µM) | 8.89 µg/mL (≈ 16.2 µM) | 14 µg/mL (≈ 25.6 µM) | 14.6 µg/mL (≈ 26.6 µM) | – | – |
| C=C(C)[C@@H]1CC[C@]2(C(=O)O)CC[C@]3(C)[C@H](CC[C@@H]4[C@@]5(C)Cc6c([nH]c7c(Cl)cccc67)C(C)(C)[C@@H]5CC[C@]43C)[C@@H]12 | 6.39 µg/mL (≈ 11.4 µM) | 11.7 µg/mL (≈ 20.7 µM) | 2 µg/mL (≈ 3.56 µM) | 11.8 µg/mL (≈ 21 µM) | 11.6 µg/mL (≈ 20.6 µM) | 8.7 µg/mL (≈ 15.5 µM) | 9.26 µg/mL (≈ 16.5 µM) | 11.8 µg/mL (≈ 21 µM) | – | 6 |
| C=C(C)[C@@H]1CC[C@]2(C(=O)NCC(=O)O)CC[C@]3(C)[C@H](CC[C@@H]4[C@@]5(C)Cc6c([nH]c7ccc(Cl)cc67)C(C)(C)[C@@H]5CC[C@]43C)[C@@H]12 | 6.66 µg/mL (≈ 10.8 µM) | 10.3 µg/mL (≈ 16.7 µM) | 10.4 µg/mL (≈ 16.8 µM) | 16.5 µg/mL (≈ 26.6 µM) | 10.7 µg/mL (≈ 17.3 µM) | 12.4 µg/mL (≈ 20 µM) | > 20 µg/mL | 11.2 µg/mL (≈ 18.1 µM) | – | – |
| CC(C)[C@@H]1CC[C@]2(C(=O)O)CC[C@]3(C)[C@H](CC[C@@H]4[C@@]5(C)Cc6c(oc7ccccc67)C(C)(C)[C@@H]5CC[C@]43C)[C@@H]12 | > 20 µg/mL | > 20 µg/mL | > 20 µg/mL | > 20 µg/mL | 8.8 µg/mL (≈ 16.6 µM) | 7.1 µg/mL (≈ 13.4 µM) | 15.3 µg/mL (≈ 28.8 µM) | 20 µg/mL (≈ 37.7 µM) | – | – |
| C=C(C)[C@@H]1CC[C@]2(C(=O)NCC(=O)O)CC[C@]3(C)[C@H](CC[C@@H]4[C@@]5(C)Cc6c([nH]c7ccccc67)C(C)(C)[C@@H]5CC[C@]43C)[C@@H]12 | 3 µg/mL (≈ 5.13 µM) | 7 µg/mL (≈ 12 µM) | 8.7 µg/mL (≈ 14.9 µM) | > 20 µg/mL | 0.67 µg/mL (≈ 1.15 µM) | 3.53 µg/mL (≈ 6.04 µM) | 11.9 µg/mL (≈ 20.4 µM) | 0.68 µg/mL (≈ 1.16 µM) | – | – |
| C=C(C)[C@@H]1CC[C@]2(C(=O)O)CC[C@]3(C)[C@H](CC[C@@H]4[C@@]5(C)Cc6c([nH]c7ccc(OC)cc67)C(C)(C)[C@@H]5CC[C@]43C)[C@@H]12 | 5.8 µg/mL (≈ 10.4 µM) | 5.75 µg/mL (≈ 10.3 µM) | 8.4 µg/mL (≈ 15.1 µM) | 12.8 µg/mL (≈ 22.9 µM) | 6.4 µg/mL (≈ 11.5 µM) | 8.2 µg/mL (≈ 14.7 µM) | > 20 µg/mL | 7.5 µg/mL (≈ 13.4 µM) | – | – |
| CC(C)[C@@H]1CC[C@]2(C(=O)O)CC[C@]3(C)[C@H](CC[C@@H]4[C@@]5(C)Cc6c(n(C)c7ccccc67)C(C)(C)[C@@H]5CC[C@]43C)[C@@H]12 | > 20 µg/mL | > 20 µg/mL | > 20 µg/mL | 14.1 µg/mL (≈ 26 µM) | 5.4 µg/mL (≈ 9.93 µM) | 6.5 µg/mL (≈ 12 µM) | 10.8 µg/mL (≈ 20 µM) | > 20 µg/mL | – | – |
